Measured values reported in publication PMC4277818 (Molecular imaging and biology : MIB : the official …, 2012).

Tested on: TRAP5b
Assay: Serum TRAP5b solid-phase immunoassay
Type: in vivo, C57BL/6 mice
Details: 0.3 mg/kg RANKL twice a day for 10 days; PET/CT imaging study, n=4
Summary of the method: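 Male C57BL/6 mice (~23 g) got RANKL s.c. in the nape in 50 μL saline, twice a day for 10 days, under brief isoflurane; controls got vehicle. Blood was taken by submandibular venous puncture before biodistribution or at sacrifice. Serum was spun at 10,000 rpm for 5 min at 4°C and stored at −20°C. Osteoclastic TRAP5b was measured by solid-phase immunoassay. P<0.05 was significant.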

B1: RANKL: receptor activator of nuclear factor κB ligand, cytokine stimulating osteoclastogenesis; provided by Amgen (protein, UniProt O14788 140-317, looked up)
Tumor necrosis factor ligand …: IRAEKAMVDGSWLDLAKRSKLEAQPFAHLTINATDIPSGSHKVSLSSWYHDRGWAKISNMTFSNGKLIVNQDGFYYLYANICFRHHETSGDLATEYLQLMVYVTKTSIKIPSSHTLMKGGSTKYWSGNSEFHFYSINVGGFFKLRSGEEISIEVSNPSLLDPDQDATYFGAFKVRDID
- increase of serum TRAP5b, RANKL-treated vs control cohort: 1.6 fold
